Results on 3 molecules are retold here after PMC10234622 (Matrix biology : journal of the International Society for …, 2022).

For experiment [1], the target named is FITC-labeled ASPN peptide (FITC-ε-Ahx-Asporin) (mouse). Nature of the experiment: MST.
Experiment [2] deals with Aspn in 3T3 embryonic fibroblasts. Put plainly: Aspn expression and release in 3T3 embryonic fibroblasts, western blot. Format: cell-based. The note with it: TGFβ1 5 ng/ml, 24 h; n = 4. An outline of the steps:
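3T3 fibroblasts were grown in DMEM (10 mM glucose, 10% FBS, pH 7.4) and given vehicle or TGFβ1 5 ng/ml for 24 h. Intracellular Aspn came from cell lysates and extracellular Aspn from the collected media. Equal protein (Bradford) was run on 4–12% Bis-Tris gels and transferred to nitrocellulose. Blots were blocked in 5% milk 45 min, probed with anti-ASPN 1:1000 overnight at 4 °C, then peroxidase secondary 2 h RT; n = 4.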
Background: Immunoblotting shows a protein as a band on a membrane.

Experiment [3] has as its system Aspn in differentiated H9c2 cardiomyocytes. Put plainly: Aspn expression and release in H9c2 cardiomyocytes. The note with it: TGFβ1 stimulation of cardiomyocytes. Format: cell-based.
The subject of the next experiment is H9c2 cardiomyocytes. Nature of the experiment: Seahorse respirometry on differentiated H9c2 cardiomyocytes. The note with it: rASPN 1 nM for 24 hrs, vs vehicle, n = 3. Format: cell-based. An outline of the steps:
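H9c2 cells were seeded at 15,000/well and differentiated for 5 days, then given vehicle or rASPN 1 nM for 24 h. Medium was switched to XF base with glucose, pyruvate and glutamine, and cells equilibrated 45 min at 37 °C without CO₂. OCR was recorded at several time points, basally and after sequential oligomycin, FCCP and antimycin A/rotenone. Parameters were calculated from traces; mean with SD, n = 3, unpaired t-test.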

Experiment [4] deals with differentiated H9c2 cardiomyocytes. Put plainly: LDH release after hypoxia/reoxygenation. Format: cell-based. The settings on record: rASPN 1 nM for 24 hrs prior to hypoxia (2 hrs) and reoxygenation (2 hrs); n = 4. Background: Release of lactate dehydrogenase indicates damage to the cell membrane.
Experiment [5] has the same test system. Put plainly: TUNEL staining after hypoxia/reoxygenation. Format: cell-based. The settings on record: rASPN treatment; hypoxia-reoxygenation. The essentials:
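H9c2 cells were differentiated for 5 days (1% FBS, 1 nM retinoic acid) and given vehicle or rASPN 1 nM for 24 h. Hypoxia 2 h and reoxygenation 2 h followed. Cells were fixed in 2% PFA 15 min RT, permeabilized with 0.1% Triton X-100, TUNEL-labelled with fluorescein and counterstained with DAPI. TUNEL-positive nuclei were counted over many fields of 10–15 cells and expressed as a ratio to DAPI-stained cells; mean with SD.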

Experiment [6] has the same test system. Nature of the experiment: MitoSOX staining, ROS after hypoxia-reoxygenation. Format: cell-based. The note with it: rASPN. An outline of the steps: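 H9c2 cells were differentiated for 5 days in DMEM with 1% FBS and 1 nM retinoic acid. They were given vehicle or rASPN, then simulated hypoxia-reoxygenation; control cells stayed under normal culture. Cells were stained with MitoSOX red and imaged by fluorescence microscopy. Intensity was expressed relative to control; mean with SD, one-way ANOVA with Tukey's test.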

For orientation: Kd means the concentration at which binding is half-saturated. In experiment [1], “recombinant mouse TGFβ-1 protein (from UniProt P04202 279-390) (ligand)” came in with a Kd of 15 nM.
Consider TGFβ1: Transforming growth factor β1, for which, in experiment [2], the “expression of Aspn (intracellular)” value is “increased expression” and the “release of Aspn into extracellular media” value is listed as “increased release of Aspn”. The “Aspn induction or release in extracellular media” value in experiment [3] was “no significant induction or any release in extracellular media”.

B1: rASPN: Recombinant asporin protein (protein, UniProt Q9BXN1 33-380, looked up)
Asporin: DMEDTDDDDDDDDDDDDDDEDNSLFPTREPRSHFFPFDLFPMCPFGCQCYSRVVHCSDLGLTSVPTNIPFDTRMLDLQNNKIKEIKENDFKGLTSLYGLILNNNKLTKIHPKAFLTTKKLRRLYLSHNQLSEIPLNLPKSLAELRIHENKVKKIQKDTFKGMNALHVLEMSANPLDNNGIEPGAFEGVTVFHIRIAEAKLTSVPKGLPPTLLELHLDYNKISTVELEDFKRYKELQRLGLGNNKITDIENGSLANIPRVREIHLENNKLKKIPSGLPELKYLQIIFLHSNSIARVGVNDFCPTVPKMKKSLYSAISLFNNPVKYWEMQPATFRCVLSRMSVQLGNFGM
With B1, in the experiment on H9c2 cardiomyocytes (FCCP as uncoupler), the maximal respiration result is “significant increase” and the spare respiratory capacity result is “significant increase”. For the same molecule, in the experiment with H9c2 cardiomyocytes, the ATP production result is “increased basal OCR and ATP production”; the “basal OCR” value is given as “increased basal OCR”; the “non-mitochondrial OCR” value is listed as “reducing”. Also, in experiment [4], the “cell death (LDH release)” value is listed as “reduced cell death”. Besides, in experiment [5], the “percent TUNEL positive cells” value is “reduced percent TUNEL positive cells”. In experiment [6], the “ROS production (MitoSOX)” value is listed as “significantly reduced”.
